The source of these data is publication PMC11408689 (Nature Communications, 2024).

One data set deals with phosphorylated IRE1α. Briefly: UPR marker phospho-IRE1α in TH-positive neurons after MPP+ injury. In kind it is cell-based, rat. The following applies: for UPR modulating effect on IRE1α pathway: compared to wild-type C-CDNF. The procedure, abridged:
(§1)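 Rat primary mesencephalic neurons were pretreated with test compound (PBS stock diluted in medium) from 4 h before injury. They were then exposed on DIV6 to 4 µM MPP+ for 48 h, six wells per condition. Fixed cells were double-stained for TH plus phospho-IRE1α, ATF4 or ATF6, with Hoechst nuclear counterstain. Twenty 10x images per well were analysed automatically for TH/phospho-IRE1α overlap or stained nuclei in TH+ cells. Results are % vs control; one-way ANOVA with Dunnett's test.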

For the next data set, the system named is nucleus-localized ATF6. Description: UPR marker nucleus-localized ATF6 in TH-positive neurons after MPP+ injury. It is filed as cell-based, rat. The procedure, abridged:
as §1

The test system of a further data set is nucleus-localized ATF4. Briefly: UPR marker nucleus-localized ATF4 in TH-positive neurons after MPP+ injury. It is filed as cell-based, rat. The settings on record: for UPR modulating effect on PERK/ATF4 pathway: compared to wild-type C-CDNF. The procedure, abridged:
as §1

Data set [1] addresses T1, GRP78-NBD (Homo sapiens, UniProt P11021). Description: SEC-SAXS of GRP78-NBD and its complexes with CDNF or C-CDNF. It is filed as binding. The procedure, abridged:
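Recombinant human proteins expressed in E. coli: CDNF in T7 Shuffle Express (to keep disulfides), GRP78-NBD in BL21 Star (DE3). In-line SEC-SAXS used 10 μl at ~10 mg/ml on Superdex 200 Increase at 0.35 ml/min and 20 °C, in PBS pH 7.2 with 1.5% glycerol. Data were collected at EMBL P12 (Pilatus 6M) in a 1 mm quartz capillary.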

Data set [2] concerns the target T1, GRP78-NBD. Description: 2D 1H-13C HSQC NMR titration of 13C/15N-Ala labeled C-CDNF with GRP78-NBD. In kind it is binding. The settings on record: GRP78-NBD 0-65 µM.
In data set [3] the test system is TH-positive dopamine neurons (rat primary mesencephalic neurons). In kind it is cell-based. The following applies: for neuroprotective activity: any of the tested concentrations. The procedure, abridged:
(§2)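 Rat primary mesencephalic neurons were used. On DIV6, medium (Neurobasal, B27, BDNF, GDNF) was replaced with medium containing 4 µM MPP+ for 48 h. Test compound, from PBS stocks diluted in medium, was added 4 h before MPP+. Six wells per condition; fixed, then immunostained for TH and α-synuclein. Twenty 10x images per well, automated count of TH+ neurons and TH/aSyn overlap area. Reported as % of untreated control; one-way ANOVA with Dunnett's test.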

For data set [4], the target named is T1, GRP78-NBD. Briefly: Spectral shift binding assay. The settings on record: ligand up to 100 μM; 25 °C. The procedure, abridged: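 Tag-free GRP78-NBD (His-tagged, expressed in E. coli BL21 Star (DE3), cobalt-affinity purified, TEV-cleaved, SEC-polished) labelled with NT-650-NHS, held at 10 nM. Ligand serial dilutions were made in PBS pH 7.2 with 0.05% Tween 20, giving 100 μM to 3.05 nM final. Read on Monolith X at 25 °C, 100% LED, as the 670/650 nm ratio. Amplitude is the unbound-to-bound plateau difference.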

Data set [5] deals with α-synuclein (aSyn) aggregates in dopamine neurons. Description: α-synuclein. In kind it is cell-based, rat. The procedure, abridged:
as §2

Data set [6] deals with GRP78-NBD. The settings on record: crystal structure; cited from earlier work.
Where [7] appears, read: MPP+ injury, 4 µM, 48 h, p < 0.0001 vs control.
[8] abbreviates: SEC-SAXS, PBS pH 7.2, 1.5% glycerol, 20 °C.

Substitutions are numbered along the chain they refer to. “And” between values parts separate entries of the source, which are not always exact repeats. Equal entries are not always repeated. “Also recorded” adds a separate entry of the source. Starred links: 1 amine or outer side, 2 acyl side, 3 side chain; linkers in the order of their positions; H or OH if unused. Positions of bridges follow the written chain, without caps; N, C: chain ends. Non-standard residues stand in square brackets, D forms with d. Ala(13C3,15N) = 13C3,15N-labelled alanine, [13CH3][13C@H]([15NH][*:1])[13C](=O)[*:2]

T1 sequence (P11021 26-382): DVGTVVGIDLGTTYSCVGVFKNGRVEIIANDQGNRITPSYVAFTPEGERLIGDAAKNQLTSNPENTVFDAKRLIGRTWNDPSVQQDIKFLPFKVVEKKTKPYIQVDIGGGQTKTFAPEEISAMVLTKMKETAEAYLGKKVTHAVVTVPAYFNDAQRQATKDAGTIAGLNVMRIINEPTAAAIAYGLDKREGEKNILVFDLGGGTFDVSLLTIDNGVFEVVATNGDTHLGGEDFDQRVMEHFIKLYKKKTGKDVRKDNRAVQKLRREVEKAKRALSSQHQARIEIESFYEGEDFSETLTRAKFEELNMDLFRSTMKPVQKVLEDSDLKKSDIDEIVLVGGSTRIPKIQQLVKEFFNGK

As to `C[n+]1ccc(-c2ccccc2)cc1` [MPP^+, 1-methyl-4-phenyl-pyrididium, reference compound], in the data set on phosphorylated IRE1α (setting [7]), the “increase of S724 phosphorylated IRE1α from control cells” value amounted to 81.0 ± 5.0%. Moreover, the “increase of nucleus-localized ATF6 from control cells” value in the data set with nucleus-localized ATF6 (setting [7]) turned out to be 79.5 ± 6.2. Further, the “increase of nucleus-localized ATF4 from control cells” value in the data set on nucleus-localized ATF4 (setting [7]) is on record as 42.1 ± 6.1.

“CDNF: Cerebral dopamine neurotrophic factor, CDNFWT (aa 25-187), expressed in E. coli”: in the data set with GRP78-NBD [1] (shift of SEC-SAXS elution peak to earlier elution, excess ligand), the “complex formation with GRP78-NBD” value is reported as “formed a complex with GRP78-NBD”.

As to “GRP78-NBD: nucleotide-binding domain of GRP78 (aa 26-382), expressed in E. coli”, in the data set with GRP78-NBD [1] (setting [8]), the “Dmax (PDDF/P(r) analysis)” value is 6.5 nm and 6.5 ± 0.2 nm; the “Rg (Guinier Analysis)” value is 2.2 nm and 2.2 ± 0.1 nm. In addition, the “Envelope volume (ab initio modeling, Dammif)” value with GRP78-NBD [1] (from SEC-SAXS data) is 83 nm^3.

B1: ^13C/^15N-Ala-labeled C-CDNF: C-CDNF with labeled alanine residues A135, A145, A162, A175, A179, A180 (peptide)
peptide: KYEKTLDL[Ala(13C3,15N)]SVDLRKMRV[Ala(13C3,15N)]ELKQILHSWGEECRAC[Ala(13C3,15N)]EKTDYVNLIQEL[Ala(13C3,15N)]PKY[Ala(13C3,15N)][Ala(13C3,15N)]THPKTEL
modifications: disulfide 32-35
Consider B1, for which, in the data set with GRP78-NBD [2], the “effect of GRP78-NBD titration on Ala methyl groups” value is “The three well-resolved methyl groups of A145, A162 and A175 are clearly affected; also recorded: A179 and A180 do not display any clear effects”.

B2: C-CDNF-MT1 (protein)
peptide: KYEKTLDLASVDLRKMRVAELKQILHSWGEECRACAAATDYVNLIQELAPKYAATHPKTEL
modifications: disulfide 32-35
B2: in the data set on phosphorylated IRE1α, the “UPR modulating effect on IRE1α pathway” value is listed as “nearly completely lost the UPR modulating effect”. The “neuroprotective activity” value in data set [3] (MPP+ 48 h) is listed as “did not show any neuroprotective activity”. Moreover, the “maximal increase of dopamine neuron survival from MPP+ model effect” value in [3] (maximal effect over tested concentrations (5-500 nM), p = 0.9771) came to 13.6 ± 6.7%. The “binding to GRP78-NBD (spectral shift), in words” value with GRP78-NBD [4] is given as “do not bind to GRP78-NBD”. Also, the “UPR modulating effect on PERK/ATF4 pathway” value with nucleus-localized ATF4 was “nearly completely lost the UPR modulating effect”. Further, in [5] (maximal effect over tested concentrations (5-500 nM), p = 0.4382), the “maximal reduction of aSyn aggregation from MPP+ model effect” value was 21.2 ± 5.9%.

B3: C-CDNF-MT3 (protein)
chain: B2 peptide with R33A, A37E
modifications: disulfide 32-35
Consider B3, for which the “decrease in phospho-IRE1α” value with phosphorylated IRE1α (500 nM, p = 0.0003) came out at 67.2 ± 6.0%. Also, the “UPR modulating activity” value in the data set with phosphorylated IRE1α (5 and 50 nM) was “loss of UPR modulating activity”. Also, the “ATF6 pathway modulating activity” value in the data set with nucleus-localized ATF6 (5-500 nM) is “dose-dependent effect”. The “increase of dopamine neuron survival from MPP+ model effect” value in data set [3] (500 nM, MPP+ 48 h, p = 0.0878) is 40.3 ± 8.4%. The “neuroprotective activity” value in data set [3] (MPP+ 48 h) is “reduced potency in the neuroprotection assay”. For the same molecule, the “binding to GRP78-NBD (spectral shift), in words” value with GRP78-NBD [4] is “impaired binding to GRP78-NBD; also recorded: weak binding to GRP78-NBD”. Besides, the “decrease in nuclear ATF4” value with nucleus-localized ATF4 (500 nM, p = 0.0498) is 55.3 ± 8.2%. The “reduction in aSyn aggregation, change from MPP+ model effect” value in [5] (500 nM, MPP+ 48 h, p = 0.0073) is reported as −42.1 ± 7.7%.

B4: C-CDNF-MT2: C-CDNF mutant E156/157/163A (peptide)
peptide: B2 peptide with E30A, E31A, A38K
modifications: disulfide 32-35
Consider B4, for which the “UPR modulating effect on IRE1α pathway” value in the data set with phosphorylated IRE1α is “nearly completely lost the UPR modulating effect”. Moreover, the “neuroprotective activity” value in data set [3] (MPP+ 48 h) was “did not show any neuroprotective activity”. Also, the “binding to GRP78-NBD (spectral shift), in words” value with GRP78-NBD [4] is “do not bind to GRP78-NBD”. Also, the “UPR modulating effect on PERK/ATF4 pathway” value with nucleus-localized ATF4 is listed as “nearly completely lost the UPR modulating effect”. For the same molecule, the “activity in neuroprotection or aSyn aggregation” value in [5] (all three tested concentrations, compared to wild-type C-CDNF) is on record as “very low activity in neuroprotection or aSyn aggregation”.

B5: MANF: mesencephalic astrocyte-derived neurotrophic factor (protein, UniProt P55145 25-182, looked up)
Mesencephalic …: LRPGDCEVCISYLGRFYQDLKDRDVTFSPATIENELIKFCREARGKENRLCYYIGATDDAATKIINEVSKPLAHHIPVEKICEKLKKKDSQICELKYDKQIDLSTVDLKKLRVKELKKILDDWGETCKGCAEKSDYIRKINELMPKYAPKAASARTDL
Regarding B5, the “binding to GRP78 nucleotide-binding domain” value with GRP78-NBD [6] is on record as “binds to the regulatory, nucleotide-binding domain of GRP78 via its C-terminal domain”.
